A selection: hits, their analogues and other compounds. The true share with any hit is near 1.4%.
TbMetRS inhib: T. brucei MetRS inhibitors, primary screen, biochemical, luminescence; purified T. brucei MetRS, ATP depletion, Kinase-Glo luminescence; inhibition, % at 11.9 µM; 0.4% of 360,000 active; AID 624268, 2012; methionyl-tRNA synthetase (Trypanosoma brucei brucei);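 active means inhibition above a per-plate cutoff of the control wells' mean inhibition plus 3 SD, cut at about 5.5% in these data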;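 further: 0% = DMSO wells median and 100% = median of wells with control inhibitor compound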
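Measured by: Kinase-Glo luciferase luminescence reporting remaining unconsumed ATP. Material: purified T. brucei MetRS enzyme. Doses: 11.9 µM compound single dose, 0.9% DMSO. Medium: HEPES buffer containing pyrophosphatase, BSA, spermine, DTT. Times: 15 min preincubation, 2 h reaction, all 25 °C. Reagent: methionine, ATP and bulk E. coli tRNA.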
Efflux pump mplx: inhibitors of Candida efflux pumps in yeast, primary screen, S. cerevisiae, Nile Red, multiplex | S. cerevisiae Candida pump triplex | inhibition, % at 10 µM | 0.44% of 330,000 active;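 active means plate passing quality check with inhibition over a set limit, or well fluorescence over plate mean plus 4 SD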;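 further: Nile Red retained in pooled yeast measured as flow cytometry median fluorescence; 0% = buffer negative control and 100% = Enniatin B positive control; higher means more Nile Red kept so more efflux inhibition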
IDE cell inh: human IDE inhibitors in live cells, primary screen, fluorescence polarization, HEK cells, FAbetaB substrate. Insulin-degrading enzyme (Homo sapiens), P14735. FAbetaB cleavage. 0.41% of 320,000 active. inhibition, % at 5.59 µM;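 active means percent inhibition above the average of all tested compounds plus 3 SD, set per screening campaign, cut at about 16% in these data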;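 further: IDE supplied by intact live HEK cells; FP after avidin binding of uncleaved biotin substrate so inhibition keeps polarization high; 0% = DMSO wells and 100% = 60 µM reference IDE inhibitor Ii1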
Target sequence (P14735 whole entry, looked up): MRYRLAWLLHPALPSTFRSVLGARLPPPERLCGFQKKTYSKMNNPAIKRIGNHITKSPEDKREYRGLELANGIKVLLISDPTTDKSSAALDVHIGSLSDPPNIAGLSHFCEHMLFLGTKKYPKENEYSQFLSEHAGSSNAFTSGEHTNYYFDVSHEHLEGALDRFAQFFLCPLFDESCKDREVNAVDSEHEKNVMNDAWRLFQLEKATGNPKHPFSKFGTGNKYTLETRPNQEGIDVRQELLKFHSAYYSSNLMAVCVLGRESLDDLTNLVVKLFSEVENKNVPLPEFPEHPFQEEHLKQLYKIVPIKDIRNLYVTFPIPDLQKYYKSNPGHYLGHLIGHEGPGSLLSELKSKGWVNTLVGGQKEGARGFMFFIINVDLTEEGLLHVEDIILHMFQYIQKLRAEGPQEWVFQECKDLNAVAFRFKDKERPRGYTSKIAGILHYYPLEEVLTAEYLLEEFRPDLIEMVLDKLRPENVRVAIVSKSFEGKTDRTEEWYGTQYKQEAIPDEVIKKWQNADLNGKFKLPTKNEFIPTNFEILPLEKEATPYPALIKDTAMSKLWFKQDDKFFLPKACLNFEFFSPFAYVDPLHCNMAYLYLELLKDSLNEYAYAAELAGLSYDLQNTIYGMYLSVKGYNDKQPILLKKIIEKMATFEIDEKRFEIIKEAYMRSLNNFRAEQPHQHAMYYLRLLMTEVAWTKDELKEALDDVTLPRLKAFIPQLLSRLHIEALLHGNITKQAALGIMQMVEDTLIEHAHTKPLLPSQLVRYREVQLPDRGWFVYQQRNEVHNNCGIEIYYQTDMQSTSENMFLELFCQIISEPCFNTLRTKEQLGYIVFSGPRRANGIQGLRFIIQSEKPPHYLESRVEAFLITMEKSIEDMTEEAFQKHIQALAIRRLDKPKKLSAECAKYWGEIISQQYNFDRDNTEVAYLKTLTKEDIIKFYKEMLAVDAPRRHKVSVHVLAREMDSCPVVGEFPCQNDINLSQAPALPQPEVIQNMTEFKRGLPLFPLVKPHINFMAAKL
IDE cell activ: human IDE activators in live cells, primary screen, fluorescence polarization, HEK cells, FAbeta-B substrate. activation, % at 5.96 µM. AID 493087, 2011. 0.073% of 340,000 active. FAbeta-B cleavage; 0% vehicle, 100% cell-free pure enzyme wells;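 active means activation above the mean of all tested compounds plus 3 SD, set per screening campaign, cut at about 17% in these data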
CR mimetic SO: reduction of superoxide in aged yeast, primary screen, HTS; superoxide response (% of plate mean), % at 10 µM; AID 2690, 2010; S. cerevisiae aged cells, superoxide DHE fluorescence; stronger effect = lower value; 0.18% of 330,000 active;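 active means superoxide response under a set limit, about three screen SD below normal, cut at about 65% in these data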;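 further: yeast aged for seven days with compound at 30 °C before DHE staining; 100% = average MFI of all compound-treated wells on the plate with controls excluded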
HDAC3 inh: HDAC3 deacetylase inhibitors, primary screen, biochemical, fluorescence, cell-free homogeneous | Histone deacetylase 3 (Homo sapiens), O15379 | recombinant HDAC3, fluorogenic peptide/trypsin coupled | inhibition, % at 8.3 µM | 0.15% of 320,000 active; in the data active means inhibition above about 26%, passing the limit was not always enough
The depositor's hits bear a star.

Screening CCN(C(=O)COC(=O)c1ccc(F)c(S(=O)(=O)N2CCOCC2)c1)C1CCS(=O)(=O)C1 (stereo unspecified) returned TbMetRS inhib 0.1, Efflux pump mplx 0.1, IDE cell inh 2.2, IDE cell activ 3.0, CR mimetic SO 105.9 and HDAC3 inh 7.4.
`CCC(C)C(NC(=O)OC(C)(C)C)C(=O)NC(C)C(N)=O` (stereo unspecified) gave TbMetRS inhib -0.4, Efflux pump mplx 0.0, IDE cell inh -0.3, IDE cell activ -1.3, CR mimetic SO 103.8 and HDAC3 inh 0.1.
For CC(=O)N1CCc2cc(S(=O)(=O)NCCC(=O)N3CCN(Cc4ccccc4)CC3)ccc21 the results were TbMetRS inhib -1.0, Efflux pump mplx 0.2, IDE cell inh -0.4, IDE cell activ 19.0*, CR mimetic SO 110.7 and HDAC3 inh 2.4.
Screening CC(=C\c1ccccc1)/C=C1/SC(=S)N(CCC(=O)Nc2ccccn2)C1=O returned Efflux pump mplx 0.7*, IDE cell inh 5.4, CR mimetic SO 101.2 and HDAC3 inh -0.9.
CCOc1ncnc2c1[nH]c1ccccc12 was read as TbMetRS inhib -0.4, Efflux pump mplx 0.0, IDE cell inh 18.3*, IDE cell activ -12.3, CR mimetic SO 94.1 and HDAC3 inh -28.6.
`COc1ccc(/C=N\NC(=O)c2ccccc2Cl)cc1COc1c(F)c(F)c(F)c(F)c1F` gave TbMetRS inhib 0.1, Efflux pump mplx -0.2, IDE cell inh 2.6, IDE cell activ 3.1, CR mimetic SO 106.8 and HDAC3 inh -3.0.
`O=C(Nc1cccc(-c2nnc(-c3ccco3)o2)c1)c1ccccc1` gave TbMetRS inhib -0.5, Efflux pump mplx 0.1, IDE cell inh -3.0, CR mimetic SO 106.2 and HDAC3 inh 0.9.
Screening COc1ccc(NC(=O)Cn2c(=O)oc3ccccc32)cc1 returned TbMetRS inhib -0.4, Efflux pump mplx -0.1, IDE cell inh 2.1, IDE cell activ 3.5, CR mimetic SO 102.9 and HDAC3 inh -6.5.
`CCOc1ccc(C(=O)Nc2cccc(-c3nc4ccccc4[nH]3)c2C)cc1[N+](=O)[O-]` gave TbMetRS inhib -0.5, Efflux pump mplx 0.1, IDE cell inh -3.0, IDE cell activ 3.1, CR mimetic SO 94.2 and HDAC3 inh 0.5.
`CC1CCCC(CC(N)=O)CC1` (stereo unspecified) gave TbMetRS inhib -0.2 and IDE cell activ 3.5.
`CN(CC#CC(O)(c1ccccc1)c1ccccc1)C(C)(C)C` gave TbMetRS inhib 0.5, Efflux pump mplx -0.1, IDE cell inh 3.6, CR mimetic SO 65.4* and HDAC3 inh 7.4.
CCOc1ccc(C(=O)Nc2cc(-c3nc4ccccc4[nH]3)ccc2C)cc1[N+](=O)[O-] was read as TbMetRS inhib 13.5*, Efflux pump mplx 0.0, IDE cell inh 4.5, IDE cell activ -8.7, CR mimetic SO 85.4 and HDAC3 inh 11.5.
`COc1cccc(/C=C2\Oc3cc(OCC(=O)N4CCCC4)ccc3C2=O)c1OC` gave TbMetRS inhib -0.2, Efflux pump mplx 0.0, IDE cell inh 2.9, IDE cell activ 2.2, CR mimetic SO 115.5 and HDAC3 inh 6.3.
For O=C(Oc1oc(-c2ccco2)nc1C=Nc1ccccc1)c1ccco1 the results were TbMetRS inhib -0.8, Efflux pump mplx -0.1, IDE cell inh -2.8, IDE cell activ -0.1, CR mimetic SO 92.5 and HDAC3 inh 89.7*.
COC(=O)c1c(C)oc(C)c1S(=O)(=O)NC(C)(C)C was read as TbMetRS inhib -0.4, Efflux pump mplx -0.1, IDE cell inh -1.5, IDE cell activ -3.7, CR mimetic SO 98.2 and HDAC3 inh -1.1.
`CNC[C@@H]1Oc2ccc(NS(=O)(=O)c3ccc(OC)cc3)cc2CC(=O)N([C@H](C)CO)C[C@@H]1C` gave TbMetRS inhib -0.3, Efflux pump mplx 0.2, IDE cell inh 1.9, IDE cell activ 22.4*, CR mimetic SO 96.7 and HDAC3 inh 1.6.
Screening COc1ccc(CNC(=O)CN2C(=O)COc3ccc(S(=O)(=O)N4CCC(C)CC4)cc32)cc1 returned TbMetRS inhib 0.0, Efflux pump mplx -0.2, IDE cell inh 1.4, IDE cell activ 2.6, CR mimetic SO 113.0 and HDAC3 inh -1.1.
`Cc1ccccc1-c1cc(C(=O)N/N=C/c2cccnc2)c2ccccc2n1` gave TbMetRS inhib 2.6, Efflux pump mplx -0.1, IDE cell activ -1.5, CR mimetic SO 91.0 and HDAC3 inh 1.9.
Screening COc1ccc(CCNC(=O)C(NS(=O)(=O)c2ccc3c(c2)CCN3C(C)=O)C(C)C)cc1OC (stereo unspecified) returned Efflux pump mplx 0.0, IDE cell inh -0.2, CR mimetic SO 101.9 and HDAC3 inh -4.3.
Screening CCOC(=O)C1(CC2CC2)CCN(Cc2cnc(N(C)C)s2)CC1 returned TbMetRS inhib -0.5, Efflux pump mplx -0.2, IDE cell inh 3.4, IDE cell activ 17.4*, CR mimetic SO 100.4 and HDAC3 inh -0.6.
For CCOC(=O)CSC1=NC(=O)/C(=C/c2ccc(OC)cc2)S1 the results were TbMetRS inhib 0.3, Efflux pump mplx 0.1, IDE cell inh 2.9, IDE cell activ -2.9, CR mimetic SO 92.7 and HDAC3 inh 79.8*.
Screening COc1ccccc1N1CCN(S(=O)(=O)c2ccc3nc(-c4ccccc4)[nH]c3c2)CC1 returned TbMetRS inhib 1.1, Efflux pump mplx -0.3, IDE cell inh 31.9*, IDE cell activ -24.5, CR mimetic SO 85.9 and HDAC3 inh 9.7.
`CC(C(=O)NCc1ccccc1)n1c(-c2ccc3c(c2)CCO3)nc2ccccc21` (stereo unspecified) gave TbMetRS inhib 0.5.
O=c1[nH]c(Nc2ccc(F)cc2)cc2ccccc12 was read as TbMetRS inhib 16.8*, Efflux pump mplx -0.1, IDE cell inh 4.5, IDE cell activ -8.4, CR mimetic SO 132.2 and HDAC3 inh 4.4.
`COc1ccc(/C=C2\Oc3cc(OCC(=O)N4CCC(C(=O)O)CC4)ccc3C2=O)c(OC)c1OC` gave TbMetRS inhib 0.8, Efflux pump mplx 0.3, IDE cell inh -14.9, IDE cell activ 23.3*, CR mimetic SO 118.6 and HDAC3 inh 4.1.
For Nc1ccccc1C(=O)NNC1=C(C(=O)C(F)(F)F)CCC1 the results were TbMetRS inhib -0.5, Efflux pump mplx 0.1, IDE cell inh 2.2, IDE cell activ 4.4, CR mimetic SO 99.9 and HDAC3 inh 45.9*.
Screening CC(=O)Nc1ccc(NC(=O)C(C)Oc2ccc(C)nc2[N+](=O)[O-])cc1 (stereo unspecified) returned TbMetRS inhib -0.3, Efflux pump mplx -0.1, IDE cell inh -3.4, IDE cell activ 4.5, CR mimetic SO 94.0 and HDAC3 inh -0.7.
Screening NC1=NN=C(c2ccc3c(c2)OCCO3)CS1 returned TbMetRS inhib 0.1, Efflux pump mplx -0.1, IDE cell inh 9.4, IDE cell activ -8.4, CR mimetic SO 99.8 and HDAC3 inh 49.5*.

From PubChem
